Measurements: ChEMBL document CHEMBL5696442, “Discovery of type II inhibitors of TGFβ-activated kinase 1 (TAK1) and mitogen-activated protein kinase kinase kinase kinase 2 (MAP4K2)” (J Med Chem, 2015)
The source made the active and inactive calls. The calls are words filed in the database; no cut-off is given here.

Experiments:
[1] = biological target: T1, Scaffold protein ILK (Homo sapiens) (UniProt Q13418); experiment: Inhibition of ILK K1 labeling site in human Huh-7 cells at 10 uM by KiNativ Profiling analysis relative to control; format: cell-based
T1 sequence (whole entry): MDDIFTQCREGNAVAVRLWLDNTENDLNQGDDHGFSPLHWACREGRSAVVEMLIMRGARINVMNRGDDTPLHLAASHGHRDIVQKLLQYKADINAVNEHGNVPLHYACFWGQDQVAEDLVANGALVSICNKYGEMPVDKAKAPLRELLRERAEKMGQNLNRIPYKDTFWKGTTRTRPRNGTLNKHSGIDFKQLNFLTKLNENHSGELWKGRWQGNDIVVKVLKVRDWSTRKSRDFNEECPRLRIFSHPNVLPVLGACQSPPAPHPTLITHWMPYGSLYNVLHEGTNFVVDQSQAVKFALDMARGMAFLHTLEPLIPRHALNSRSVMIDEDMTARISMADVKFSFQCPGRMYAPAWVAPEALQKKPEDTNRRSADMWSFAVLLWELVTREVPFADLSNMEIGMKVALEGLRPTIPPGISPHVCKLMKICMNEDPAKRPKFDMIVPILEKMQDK

[2] = biological target: AMPK alpha1/alpha2 (Homo sapiens) (UniProt P54646+Q13131); experiment: Inhibition of AMPK alpha1/2 K2 labeling site in human Huh-7 cells at 10 uM by KiNativ Profiling analysis relative to control; format: cell-based
[3] = biological target: Rho-associated protein kinase 2 (Homo sapiens) (UniProt O75116); experiment: Inhibition of ROCK2 (unknown origin) at 10 uM by Ambit Kinomescan binding assay
In short: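 ATP-site competition binding assay across a panel of more than 420 kinases, with each compound tested at 10 or 1 μM.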

[4] = biological target: T2, Mitogen-activated protein kinase kinase kinase 5 (Homo sapiens) (UniProt Q99683); experiment: Inhibition of MAP3K5 Lys2 labeling site in human A-375 cells at 0.05 uM by KiNativ Profiling analysis relative to control; format: cell-based
T2 sequence (whole entry): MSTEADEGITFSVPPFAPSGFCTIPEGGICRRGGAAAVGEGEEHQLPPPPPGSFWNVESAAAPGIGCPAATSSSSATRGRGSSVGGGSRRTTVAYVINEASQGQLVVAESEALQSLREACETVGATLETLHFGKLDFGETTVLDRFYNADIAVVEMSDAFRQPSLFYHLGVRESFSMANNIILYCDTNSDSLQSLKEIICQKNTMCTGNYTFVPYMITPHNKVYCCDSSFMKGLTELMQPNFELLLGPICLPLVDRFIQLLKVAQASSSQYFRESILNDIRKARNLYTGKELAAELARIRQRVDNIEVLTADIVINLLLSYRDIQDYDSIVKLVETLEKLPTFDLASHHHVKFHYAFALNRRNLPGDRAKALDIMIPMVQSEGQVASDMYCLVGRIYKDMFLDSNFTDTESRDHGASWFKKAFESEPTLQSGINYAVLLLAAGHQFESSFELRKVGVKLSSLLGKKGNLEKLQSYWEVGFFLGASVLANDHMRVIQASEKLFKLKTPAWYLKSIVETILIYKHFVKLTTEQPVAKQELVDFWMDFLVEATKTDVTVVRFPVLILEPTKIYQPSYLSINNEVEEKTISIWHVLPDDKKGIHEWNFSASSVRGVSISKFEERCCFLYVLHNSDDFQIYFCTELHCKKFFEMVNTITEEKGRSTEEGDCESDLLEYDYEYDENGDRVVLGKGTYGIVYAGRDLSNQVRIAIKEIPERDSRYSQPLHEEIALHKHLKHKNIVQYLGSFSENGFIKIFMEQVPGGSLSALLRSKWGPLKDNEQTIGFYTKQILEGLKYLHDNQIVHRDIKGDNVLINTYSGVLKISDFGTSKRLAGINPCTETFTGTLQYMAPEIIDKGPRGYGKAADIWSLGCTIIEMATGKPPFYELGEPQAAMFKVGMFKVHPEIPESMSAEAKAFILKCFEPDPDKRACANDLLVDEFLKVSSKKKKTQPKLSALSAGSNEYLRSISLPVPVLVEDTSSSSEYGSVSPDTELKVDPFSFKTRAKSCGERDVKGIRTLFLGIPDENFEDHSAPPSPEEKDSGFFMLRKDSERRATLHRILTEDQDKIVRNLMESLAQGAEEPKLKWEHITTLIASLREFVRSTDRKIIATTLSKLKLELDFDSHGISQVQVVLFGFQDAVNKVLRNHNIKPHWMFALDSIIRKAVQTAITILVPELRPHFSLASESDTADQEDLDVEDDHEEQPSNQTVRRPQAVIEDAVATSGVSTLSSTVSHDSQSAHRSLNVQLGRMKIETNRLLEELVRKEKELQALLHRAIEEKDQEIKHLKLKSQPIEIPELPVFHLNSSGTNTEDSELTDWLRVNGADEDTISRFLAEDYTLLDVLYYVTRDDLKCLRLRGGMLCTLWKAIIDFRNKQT

[5] = biological target: T3, Serine/threonine-protein kinase Sgk3 (Homo sapiens) (UniProt Q96BR1); experiment: Inhibition of SGK3 Lys1 labeling site in human A-375 cells at 0.05 uM by KiNativ Profiling analysis relative to control; format: cell-based
T3 sequence (whole entry): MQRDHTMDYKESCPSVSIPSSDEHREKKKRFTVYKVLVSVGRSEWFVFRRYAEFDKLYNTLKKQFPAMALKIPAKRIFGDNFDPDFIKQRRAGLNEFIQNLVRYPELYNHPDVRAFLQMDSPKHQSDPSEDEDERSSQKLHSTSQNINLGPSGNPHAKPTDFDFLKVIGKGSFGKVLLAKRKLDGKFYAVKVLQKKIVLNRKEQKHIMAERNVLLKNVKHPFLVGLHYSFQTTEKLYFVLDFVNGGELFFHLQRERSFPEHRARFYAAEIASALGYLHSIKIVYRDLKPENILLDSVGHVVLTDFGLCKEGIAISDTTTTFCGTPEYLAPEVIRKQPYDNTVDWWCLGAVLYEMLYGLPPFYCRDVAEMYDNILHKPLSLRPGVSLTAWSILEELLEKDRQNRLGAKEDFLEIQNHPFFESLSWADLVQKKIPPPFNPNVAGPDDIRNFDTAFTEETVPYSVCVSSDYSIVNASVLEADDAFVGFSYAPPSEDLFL

[6] = biological target: Protein kinase C epsilon type (Homo sapiens) (UniProt Q02156); experiment: Inhibition of PRKCE (unknown origin) at 1 uM by Ambit Kinomescan binding assay relative to control; values are per cent of control
[7] = system: Tyrosine-protein kinase ABL1 (Homo sapiens), P00519 [T315I]; experiment: Inhibition of nonphosphorylated ABL1 T315I mutant (unknown origin) at 1 uM by Ambit Kinomescan binding assay relative to control
[8] = biological target: 5'-AMP-activated protein kinase catalytic subunit alpha-1 (Homo sapiens) (UniProt Q13131); experiment: Inhibition of AMPKa1 ATP Loop labeling site in human A-375 cells at 5 uM by KiNativ Profiling analysis relative to control; format: cell-based
Sequence of 5'-AMP-activated protein kinase catalytic subunit alpha-1 (Homo sapiens) (Q13131 whole entry, looked up): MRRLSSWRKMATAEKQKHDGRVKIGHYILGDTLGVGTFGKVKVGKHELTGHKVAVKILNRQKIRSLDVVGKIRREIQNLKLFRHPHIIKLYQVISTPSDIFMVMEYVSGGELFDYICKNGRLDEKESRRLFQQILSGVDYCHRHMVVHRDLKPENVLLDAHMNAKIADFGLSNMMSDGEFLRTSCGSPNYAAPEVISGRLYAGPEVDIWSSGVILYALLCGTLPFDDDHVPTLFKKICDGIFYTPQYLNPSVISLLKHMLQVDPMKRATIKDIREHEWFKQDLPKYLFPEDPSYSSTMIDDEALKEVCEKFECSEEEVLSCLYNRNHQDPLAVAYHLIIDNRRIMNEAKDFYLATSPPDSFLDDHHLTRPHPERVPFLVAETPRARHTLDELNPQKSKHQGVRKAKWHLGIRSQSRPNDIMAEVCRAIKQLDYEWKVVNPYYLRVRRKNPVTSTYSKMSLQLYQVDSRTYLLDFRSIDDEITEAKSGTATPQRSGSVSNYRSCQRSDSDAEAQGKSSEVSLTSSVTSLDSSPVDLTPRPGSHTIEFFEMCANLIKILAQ

Sequence of AMPK alpha1/alpha2 (Homo sapiens) (P54646 whole entry, looked up): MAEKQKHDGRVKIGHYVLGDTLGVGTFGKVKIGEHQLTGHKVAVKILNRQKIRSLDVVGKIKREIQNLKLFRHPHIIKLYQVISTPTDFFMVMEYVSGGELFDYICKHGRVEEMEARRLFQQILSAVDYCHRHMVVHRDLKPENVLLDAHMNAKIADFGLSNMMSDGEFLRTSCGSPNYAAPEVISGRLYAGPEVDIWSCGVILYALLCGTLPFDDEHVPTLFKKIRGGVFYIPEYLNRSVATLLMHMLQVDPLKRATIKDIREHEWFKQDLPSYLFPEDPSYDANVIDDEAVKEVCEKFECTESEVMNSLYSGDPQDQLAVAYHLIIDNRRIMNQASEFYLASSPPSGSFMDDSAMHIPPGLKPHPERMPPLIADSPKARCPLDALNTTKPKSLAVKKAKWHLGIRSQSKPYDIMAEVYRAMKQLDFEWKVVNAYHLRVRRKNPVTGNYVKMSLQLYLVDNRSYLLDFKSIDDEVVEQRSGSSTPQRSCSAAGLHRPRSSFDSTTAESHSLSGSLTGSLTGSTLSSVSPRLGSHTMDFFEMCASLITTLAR
Sequence of AMPK alpha1/alpha2 (Homo sapiens) (Q13131 whole entry, looked up): as the sequence (Q13131 whole entry, looked up) above
Sequence of Rho-associated protein kinase 2 (Homo sapiens) (O75116 whole entry, looked up): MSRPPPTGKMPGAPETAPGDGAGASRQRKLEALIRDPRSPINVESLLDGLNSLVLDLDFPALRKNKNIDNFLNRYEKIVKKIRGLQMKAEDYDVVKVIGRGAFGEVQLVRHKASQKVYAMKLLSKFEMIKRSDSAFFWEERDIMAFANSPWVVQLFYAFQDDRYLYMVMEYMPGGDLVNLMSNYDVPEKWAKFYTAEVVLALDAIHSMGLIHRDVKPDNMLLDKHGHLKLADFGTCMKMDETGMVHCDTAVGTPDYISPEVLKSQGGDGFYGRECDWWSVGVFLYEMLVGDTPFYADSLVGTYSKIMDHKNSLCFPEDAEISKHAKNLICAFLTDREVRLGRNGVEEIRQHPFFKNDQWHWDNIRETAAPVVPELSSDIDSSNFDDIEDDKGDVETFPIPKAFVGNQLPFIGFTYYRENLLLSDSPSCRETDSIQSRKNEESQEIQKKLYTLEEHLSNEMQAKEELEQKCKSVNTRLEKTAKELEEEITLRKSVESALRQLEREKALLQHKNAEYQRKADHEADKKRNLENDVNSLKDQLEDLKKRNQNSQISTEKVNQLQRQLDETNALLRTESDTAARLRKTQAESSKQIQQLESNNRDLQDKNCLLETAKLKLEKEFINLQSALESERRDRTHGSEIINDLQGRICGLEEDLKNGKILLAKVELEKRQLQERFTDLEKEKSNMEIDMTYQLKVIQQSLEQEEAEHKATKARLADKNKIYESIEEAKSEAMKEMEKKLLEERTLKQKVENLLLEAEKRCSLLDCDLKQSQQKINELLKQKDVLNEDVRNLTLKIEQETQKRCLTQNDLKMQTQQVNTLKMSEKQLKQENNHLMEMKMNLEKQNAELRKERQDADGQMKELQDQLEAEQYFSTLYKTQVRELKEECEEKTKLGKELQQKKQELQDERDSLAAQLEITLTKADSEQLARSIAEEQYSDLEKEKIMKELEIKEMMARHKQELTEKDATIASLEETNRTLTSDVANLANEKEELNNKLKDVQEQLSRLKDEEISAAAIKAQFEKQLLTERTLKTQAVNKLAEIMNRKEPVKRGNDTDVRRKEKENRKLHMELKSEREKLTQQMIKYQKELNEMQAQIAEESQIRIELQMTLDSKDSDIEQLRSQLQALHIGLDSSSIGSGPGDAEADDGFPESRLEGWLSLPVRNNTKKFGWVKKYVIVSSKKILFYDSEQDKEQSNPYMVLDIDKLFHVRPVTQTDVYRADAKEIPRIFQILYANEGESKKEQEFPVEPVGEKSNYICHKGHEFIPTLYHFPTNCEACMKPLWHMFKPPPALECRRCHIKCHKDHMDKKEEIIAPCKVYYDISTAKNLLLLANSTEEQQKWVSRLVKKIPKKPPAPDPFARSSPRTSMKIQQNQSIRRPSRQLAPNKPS
Sequence of Protein kinase C epsilon type (Homo sapiens) (Q02156 whole entry): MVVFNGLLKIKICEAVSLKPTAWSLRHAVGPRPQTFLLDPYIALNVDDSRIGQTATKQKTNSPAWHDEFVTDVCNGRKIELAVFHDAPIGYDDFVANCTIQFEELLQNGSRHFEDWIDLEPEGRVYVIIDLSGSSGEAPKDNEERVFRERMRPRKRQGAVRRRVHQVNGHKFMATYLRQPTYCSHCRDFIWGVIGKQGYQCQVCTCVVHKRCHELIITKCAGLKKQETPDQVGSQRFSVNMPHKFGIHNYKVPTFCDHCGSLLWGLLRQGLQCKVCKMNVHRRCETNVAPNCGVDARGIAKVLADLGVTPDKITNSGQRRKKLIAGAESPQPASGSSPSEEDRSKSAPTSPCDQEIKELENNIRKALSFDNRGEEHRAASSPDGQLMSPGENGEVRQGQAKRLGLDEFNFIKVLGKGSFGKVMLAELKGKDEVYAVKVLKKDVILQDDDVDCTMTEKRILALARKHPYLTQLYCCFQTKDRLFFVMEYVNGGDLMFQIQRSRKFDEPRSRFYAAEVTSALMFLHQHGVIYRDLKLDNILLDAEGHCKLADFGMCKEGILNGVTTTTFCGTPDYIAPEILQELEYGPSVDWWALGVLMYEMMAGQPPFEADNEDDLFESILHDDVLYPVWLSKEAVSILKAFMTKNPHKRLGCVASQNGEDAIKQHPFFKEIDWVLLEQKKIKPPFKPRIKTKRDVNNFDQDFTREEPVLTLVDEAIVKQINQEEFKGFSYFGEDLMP

SMILES	inhibition [1] [%]	inhibition [2] [%]	inhibition [3]	inhibition [4] [%]	inhibition [5] [%]	residual activity [6] [%]	inhibition [7] [%]	inhibition [8] [%]
CCN1CCN(Cc2ccc(NC(=O)c3ccc(C)c(Oc4ccnc5[nH]ccc45)c3)cc2C(F)(F)F)CC1	-5.7	6.2	inactive	-6.6	3.5	–	–	–
CCN1CCN(Cc2ccc(NC(=O)c3ccc(C)c(/C=C/c4cnc5[nH]ccc5c4OC)c3)cc2C(F)(F)F)CC1	–	–	–	–	–	62	11	9.1
